Values belong to the compound of their own block, whether it stands above or below them.
Assays:
[1] = biological target: T1, Hepatocyte growth factor receptor (Homo sapiens, UniProt P08581); assay: Inhibition of purified recombinant c-Met after 60 mins by ELISA
[2] = biological target: T1, Hepatocyte growth factor receptor; assay: Inhibition of purified recombinant c-Met at 10 uM after 60 mins by ELISA
BaF3 [3] = assay: Antiproliferative activity against mouse BAF3 cells expressing TPR-Met after 72 hrs in presence of IL-3; type: functional, cell-based; conditions: BaF3, 72 h
In short: (§1)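 Cells were seeded and exposed next day to a range of compound concentrations for 72 h. Proliferation was read by sulforhodamine B or MTT assay, and IC50 derived.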

[4] = biological target: Hepatocyte growth factor receptor (Mus musculus) (UniProt P16056); assay: Inhibition of TPR-MET autophosphorylation in mouse NIH3T3 cells after 4 hrs by Western blotting; type: cell-based
Hepatocyte growth factor receptor (Mus musculus), sequence (P16056 whole entry): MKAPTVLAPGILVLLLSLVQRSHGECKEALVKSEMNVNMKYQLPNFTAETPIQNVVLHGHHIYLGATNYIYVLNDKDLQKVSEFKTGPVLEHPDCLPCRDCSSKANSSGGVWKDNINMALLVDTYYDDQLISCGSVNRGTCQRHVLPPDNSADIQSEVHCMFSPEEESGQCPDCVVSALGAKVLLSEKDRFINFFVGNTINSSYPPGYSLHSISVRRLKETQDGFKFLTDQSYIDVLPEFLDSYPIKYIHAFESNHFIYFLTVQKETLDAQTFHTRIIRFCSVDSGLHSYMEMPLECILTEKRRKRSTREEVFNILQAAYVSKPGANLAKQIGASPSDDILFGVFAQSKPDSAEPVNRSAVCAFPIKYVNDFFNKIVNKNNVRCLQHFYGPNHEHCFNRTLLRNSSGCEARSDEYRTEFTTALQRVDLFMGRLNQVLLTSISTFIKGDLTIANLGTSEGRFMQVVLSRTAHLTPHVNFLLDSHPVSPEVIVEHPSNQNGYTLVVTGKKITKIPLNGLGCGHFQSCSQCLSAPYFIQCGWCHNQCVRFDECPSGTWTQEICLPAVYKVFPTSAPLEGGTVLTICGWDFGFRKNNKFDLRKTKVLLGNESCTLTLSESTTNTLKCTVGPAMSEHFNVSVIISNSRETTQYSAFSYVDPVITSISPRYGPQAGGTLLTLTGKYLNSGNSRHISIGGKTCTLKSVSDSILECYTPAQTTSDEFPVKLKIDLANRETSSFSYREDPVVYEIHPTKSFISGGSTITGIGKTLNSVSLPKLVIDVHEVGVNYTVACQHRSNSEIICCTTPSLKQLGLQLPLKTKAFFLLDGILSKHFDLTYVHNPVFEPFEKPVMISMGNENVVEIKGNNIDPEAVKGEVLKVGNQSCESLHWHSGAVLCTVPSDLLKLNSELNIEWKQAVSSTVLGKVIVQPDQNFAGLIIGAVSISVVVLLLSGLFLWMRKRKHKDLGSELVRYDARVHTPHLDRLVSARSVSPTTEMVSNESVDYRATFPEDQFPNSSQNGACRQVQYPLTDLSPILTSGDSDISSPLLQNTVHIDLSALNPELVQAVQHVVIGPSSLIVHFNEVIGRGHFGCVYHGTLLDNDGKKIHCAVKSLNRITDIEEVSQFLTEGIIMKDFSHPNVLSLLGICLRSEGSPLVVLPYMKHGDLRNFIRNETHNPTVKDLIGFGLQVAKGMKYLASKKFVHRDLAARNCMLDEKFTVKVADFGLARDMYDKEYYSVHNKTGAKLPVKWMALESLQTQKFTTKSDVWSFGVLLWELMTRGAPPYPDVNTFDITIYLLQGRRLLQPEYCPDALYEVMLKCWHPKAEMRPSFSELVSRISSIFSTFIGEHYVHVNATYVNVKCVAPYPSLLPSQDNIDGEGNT
In short: (§2)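 Exponentially growing cells were treated with compound for 4 h at 37 °C and lysed in SDS sample buffer. Lysates were run on 10% SDS-PAGE and blotted to nitrocellulose. Blots were probed for phospho-c-Met and total c-Met, with GAPDH as loading control, and detected by ECL.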

[5] = biological target: Hepatocyte growth factor receptor (Mus musculus) (UniProt P16056); assay: Inhibition of TPR-MET autophosphorylation in mouse BaF3 cells after 4 hrs by Western blotting; type: cell-based; in short: as §2
BaF3 [6] = assay: Antiproliferative activity against mouse BAF3 cells expressing TPR-Met after 72 hrs in absence of IL-3; type: functional, cell-based; conditions: BaF3, 72 h; in short: as §1
NIH3T3 [7] = assay: Antiproliferative activity against mouse NIH/3T3 cells expressing TPR-Met after 72 hrs; type: functional, cell-based; conditions: NIH3T3, 72 h; in short: as §1
NIH3T3 [8] = assay: Antiproliferative activity against mouse NIH/3T3 cells after 72 hrs; type: functional, cell-based; conditions: NIH3T3, 72 h; in short: as §1
MKN-45 = assay: Antiproliferative activity against human MKN45 cells after 72 hrs; conditions: MKN-45, 72 h
NCI-H1993 = assay: Antiproliferative activity against human NCI-H1993 cells after 72 hrs; conditions: NCI-H1993, 72 h
SNU-5 = assay: Antiproliferative activity against human SNU5 cells after 72 hrs; conditions: SNU-5, 72 h
SNU1 = assay: Antiproliferative activity against human SNU1 cells after 72 hrs; conditions: SNU1, 72 h
NCI-H441 = assay: Antiproliferative activity against human NCI-H441 cells after 72 hrs; conditions: NCI-H441, 72 h
MDA-MB-231 = assay: Antiproliferative activity against human MDA-MB-231 cells after 72 hrs; conditions: MDA-MB-231, 72 h
MCF7 = assay: Antiproliferative activity against human MCF7 cells after 72 hrs; conditions: MCF7, 72 h
BXPC-3 = assay: Antiproliferative activity against human BxPC3 cells after 72 hrs; conditions: BXPC-3, 72 h
[9] = Clearance in mouse at 10 mg/kg, iv; type: ADME, organism-based; parameters: dose 10 mg/kg, route intravenous; conditions: in vivo
In short: (§3)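 Single iv dose of 10 mg/kg to mice, vehicle DMSO/Tween 80/normal saline. Clearance and half-life were derived from plasma concentration-time data. Average of three runs.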

[10] = Volume of distribution at steady state in mouse at 10 mg/kg, iv; type: ADME, organism-based; parameters: dose 10 mg/kg, route intravenous; conditions: in vivo, read-out: Vdss
[11] = Half life in mouse at 10 mg/kg, iv; type: ADME, organism-based; parameters: dose 10 mg/kg, route intravenous; conditions: in vivo; in short: as §3
[12] = Cmax in mouse at 20 mg/kg, po; type: ADME, organism-based; parameters: dose 20 mg/kg, route oral; conditions: in vivo
In short: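 Oral 20 mg/kg single dose to mice, vehicle DMSO/Tween 80/normal saline. Cmax was read from the plasma concentration-time profile. Average of three runs.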

[13] = Tmax in mouse at 20 mg/kg, po; type: ADME, organism-based; parameters: dose 20 mg/kg, route oral; conditions: in vivo
[14] = AUC (0 to infinity) in mouse at 20 mg/kg, po; type: ADME, organism-based; parameters: dose 20 mg/kg, route oral, time infinity; conditions: plasma
In short: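 Mice dosed orally at 20 mg/kg in DMSO/Tween 80/normal saline vehicle; plasma concentration-time profile used to derive AUC0-∞. Values are the average of three runs.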

[15] = Oral bioavailability in mouse at 20 mg/kg; type: ADME, organism-based; conditions: in vivo
[16] = Clearance in mouse at 2.5 mg/kg, iv; type: ADME, organism-based; parameters: dose 2.5 mg/kg, route intravenous; conditions: in vivo
In short: (§4)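 Single iv dose to mice in DMSO/Tween 80/normal saline vehicle, reduced to 2.5 mg/kg because of poor solubility. Clearance and half-life were taken from plasma concentration-time data. Average of three runs.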

[17] = Volume of distribution at steady state in mouse at 2.5 mg/kg, iv; type: ADME, organism-based; parameters: dose 2.5 mg/kg, route intravenous; conditions: in vivo, read-out: Vdss
[18] = Half life in mouse at 2.5 mg/kg, iv; type: ADME, organism-based; parameters: dose 2.5 mg/kg, route intravenous; conditions: in vivo; in short: as §4

T1 sequence (P08581 whole entry): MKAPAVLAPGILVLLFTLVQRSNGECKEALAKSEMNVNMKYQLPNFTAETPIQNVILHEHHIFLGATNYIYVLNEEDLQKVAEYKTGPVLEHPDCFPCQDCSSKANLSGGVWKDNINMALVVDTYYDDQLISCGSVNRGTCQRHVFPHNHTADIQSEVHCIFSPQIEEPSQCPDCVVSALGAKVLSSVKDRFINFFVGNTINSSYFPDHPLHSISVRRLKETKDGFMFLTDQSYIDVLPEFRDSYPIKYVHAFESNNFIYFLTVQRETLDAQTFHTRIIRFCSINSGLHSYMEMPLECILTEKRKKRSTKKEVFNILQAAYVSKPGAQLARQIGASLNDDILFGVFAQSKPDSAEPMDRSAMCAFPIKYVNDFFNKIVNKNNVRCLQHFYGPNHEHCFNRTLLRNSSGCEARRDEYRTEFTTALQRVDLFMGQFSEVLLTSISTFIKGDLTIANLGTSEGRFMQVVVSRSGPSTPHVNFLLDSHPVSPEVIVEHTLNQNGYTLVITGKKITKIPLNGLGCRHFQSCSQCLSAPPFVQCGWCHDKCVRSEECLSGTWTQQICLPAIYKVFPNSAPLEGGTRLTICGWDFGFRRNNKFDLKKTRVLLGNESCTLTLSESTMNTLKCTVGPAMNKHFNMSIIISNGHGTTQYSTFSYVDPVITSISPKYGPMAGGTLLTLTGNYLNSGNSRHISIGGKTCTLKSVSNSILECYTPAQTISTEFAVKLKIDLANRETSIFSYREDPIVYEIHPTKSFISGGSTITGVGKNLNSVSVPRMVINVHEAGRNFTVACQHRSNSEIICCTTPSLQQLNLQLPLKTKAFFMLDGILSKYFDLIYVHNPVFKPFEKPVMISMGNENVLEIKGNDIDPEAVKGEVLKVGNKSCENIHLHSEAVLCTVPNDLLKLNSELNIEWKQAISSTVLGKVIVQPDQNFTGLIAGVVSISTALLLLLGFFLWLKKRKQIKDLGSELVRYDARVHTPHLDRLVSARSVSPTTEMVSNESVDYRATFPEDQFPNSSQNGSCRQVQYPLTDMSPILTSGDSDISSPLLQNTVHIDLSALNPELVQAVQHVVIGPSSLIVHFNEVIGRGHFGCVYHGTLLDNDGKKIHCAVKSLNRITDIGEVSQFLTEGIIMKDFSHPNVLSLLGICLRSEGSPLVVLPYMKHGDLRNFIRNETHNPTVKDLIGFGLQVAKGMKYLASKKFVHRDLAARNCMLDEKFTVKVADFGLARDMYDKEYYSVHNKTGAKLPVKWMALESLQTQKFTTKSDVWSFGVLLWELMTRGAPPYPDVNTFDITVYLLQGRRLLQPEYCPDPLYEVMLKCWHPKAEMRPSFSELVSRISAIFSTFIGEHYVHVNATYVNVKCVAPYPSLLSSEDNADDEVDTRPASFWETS

IC50 [1]: 110 nM
Structure (SMILES): CC(=O)N1CCN(c2cnc3cccc(NCc4cccc([N+](=O)[O-])c4)c3c2)CC1

IC50 [1]: 3440 nM
Structure (SMILES): CN1CCN(c2cnc3cccc(NS(=O)(=O)c4cccc([N+](=O)[O-])c4)c3c2)CC1

inhibition [2]: 12.6%
Structure (SMILES): CN1CCN(c2cnc3cccc(OC(=O)c4cccn(-c5ccc(F)cc5)c4=O)c3c2)CC1

IC50 [1]: 10000 nM
Structure (SMILES): CCN1CCN(c2cnc3cc(C(F)(F)F)cc(NCc4ccc(F)cc4)c3c2)CC1

IC50 [1]: 140 nM
Structure (SMILES): CN1CCN(c2cnc3cccc(OCc4cccc([N+](=O)[O-])c4)c3c2)CC1

IC50 [1]: 43 nM
Structure (SMILES): COC(=O)N1CCN(c2cnc3cc(C(F)(F)F)cc(NCc4cccc([N+](=O)[O-])c4)c3c2)CC1

IC50 [1]: 0.72 nM
IC50 (BaF3 [3]): ≥ 50 µM
inhibition [4]: Dose-dependent effect
inhibition [5]: Dose-dependent effect
IC50 (BaF3 [6]): 4200 nM
Structure (SMILES): O=[N+]([O-])c1cccc(CNc2cc(C(F)(F)F)cc3ncc(N4CCOCC4)cc23)c1
IC50 (NIH3T3 [7]): 4 µM
IC50 (NIH3T3 [8]): ≥ 50 µM

IC50 [1]: 1.01 nM
IC50 (BaF3 [3]): 10.1 µM
inhibition [4]: Dose-dependent effect
inhibition [5]: Dose-dependent effect
IC50 (BaF3 [6]): 370 nM
Structure (SMILES): CCN1CCN(c2cnc3cc(C(F)(F)F)cc(NCc4cccc([N+](=O)[O-])c4)c3c2)CC1
IC50 (NIH3T3 [7]): 2.6 µM
IC50 (NIH3T3 [8]): 13.2 µM

IC50 [1]: 10.6 nM
Structure (SMILES): CC(C)(C)OC(=O)N1CCN(c2cnc3cc(C(F)(F)F)cc(NCc4cccc([N+](=O)[O-])c4)c3c2)CC1

IC50 [1]: 3.4 nM
Structure (SMILES): O=[N+]([O-])c1cccc(CNc2cc(C(F)(F)F)cc3ncc(N4CCCCC4)cc23)c1

IC50 [1]: 166 nM
Structure (SMILES): CN1CCN(c2cnc3cccc(NCc4cccc([N+](=O)[O-])c4)c3c2)CC1

inhibition [2]: 8.9%
Structure (SMILES): CN1CCN(c2cnc3cc(NCc4cccc([N+](=O)[O-])c4)cc(C(F)(F)F)c3c2)CC1

IC50 [1]: 5.6 nM
Structure (SMILES): CCN1CCN(c2cnc3cc(C(F)(F)F)cc(NCc4cccc(C#N)c4)c3c2)CC1

IC50 [1]: 450 nM
Structure (SMILES): CN1CCN(c2cnc3cc(C(F)(F)F)cc(NCc4cccc(F)c4)c3c2)CC1

inhibition [2]: 12.4%
Structure (SMILES): CN1CCN(c2cnc3cccc(NC(=S)Nc4cccc([N+](=O)[O-])c4)c3c2)CC1

IC50 [1]: 230 nM
Structure (SMILES): CCN1CCN(c2cnc3cc(C(F)(F)F)cc(NCc4cccc(O)c4)c3c2)CC1

IC50 [1]: 5800 nM
Structure (SMILES): CN1CCN(c2cnc3cccc(-c4ccc5ccccc5c4)c3c2)CC1

inhibition [2]: 30.7%
Structure (SMILES): CN1CCN(c2cnc3cccc(-c4cccc(O)c4)c3c2)CC1

IC50 [1]: 4.4 nM
Structure (SMILES): O=C(O)CN1CCN(c2cnc3cc(C(F)(F)F)cc(NCc4cccc([N+](=O)[O-])c4)c3c2)CC1

inhibition [2]: 25.8%
Structure (SMILES): CN1CCN(c2cnc3cccc(OCc4cccc(F)c4)c3c2)CC1

IC50 [1]: 2.2 nM
Structure (SMILES): O=[N+]([O-])c1cccc(CNc2cc(C(F)(F)F)cc3ncc(N4CCNCC4)cc23)c1

IC50 [1]: 99 nM
Structure (SMILES): CN1CCN(c2cnc3cc(C(F)(F)F)cc(NS(=O)(=O)c4cccc([N+](=O)[O-])c4)c3c2)CC1

IC50 [1]: 14 nM
IC50 (BaF3 [3]): 6.4 µM
IC50 (BaF3 [6]): 530 nM
IC50 (MKN-45): 1300 nM
IC50 (NCI-H1993): 7.3 µM
IC50 (SNU-5): 800 nM
IC50 (SNU1): 7 µM
IC50 (NCI-H441): 13 µM
IC50 (MDA-MB-231): 11 µM
IC50 (MCF7): 6.2 µM
IC50 (BXPC-3): 16 µM
Structure (SMILES): Cc1[nH]c(/C=C2\C(=O)Nc3ccc(S(=O)(=O)N(C)c4cccc(Cl)c4)cc32)c(C)c1C(=O)N1CCN(C)CC1
IC50 (NIH3T3 [7]): 6.5 µM
IC50 (NIH3T3 [8]): ≥ 50 µM

inhibition [2]: 46.6%
Structure (SMILES): CCN1CCN(c2cnc3cc(NCc4cccc([N+](=O)[O-])c4)cc(C(F)(F)F)c3c2)CC1

IC50 [1]: 12300 nM
Structure (SMILES): CN1CCN(c2cnc3cccc(OCc4cccc(C#N)c4)c3c2)CC1

IC50 [1]: 0.84 nM
IC50 (BaF3 [3]): ≥ 50 µM
inhibition [4]: Dose-dependent effect
inhibition [5]: Dose-dependent effect
IC50 (BaF3 [6]): 500 nM
Structure (SMILES): O=[N+]([O-])c1cccc(CNc2cc(C(F)(F)F)cc3ncc(N4CCN(S(=O)(=O)C5CC5)CC4)cc23)c1
IC50 (NIH3T3 [7]): 1.4 µM
IC50 (NIH3T3 [8]): ≥ 50 µM

IC50 [1]: 2.7 nM
Structure (SMILES): CN1CCN(c2cnc3cc(C(F)(F)F)cc(OCc4cccc([N+](=O)[O-])c4)c3c2)CC1

Structure (SMILES): CN1CCN(c2cnc3cccc(-c4ccco4)c3c2)CC1
IC50 [1]: 12700 nM

IC50 [1]: 1200 nM
Structure (SMILES): CN1CCN(c2cnc3cccc(OS(=O)(=O)c4cccc([N+](=O)[O-])c4)c3c2)CC1

IC50 [1]: 22400 nM
Structure (SMILES): CC(=O)N1CCN(c2cnc3cccc(NC(=O)Nc4cccc([N+](=O)[O-])c4)c3c2)CC1

IC50 [1]: 2300 nM
Structure (SMILES): CN1CCN(c2cnc3cccc(-c4cccc([N+](=O)[O-])c4)c3c2)CC1

inhibition [2]: 7.3%
Structure (SMILES): CN1CCN(c2cnc3cccc(OC(=O)c4cccc([N+](=O)[O-])c4)c3c2)CC1

IC50 [1]: 0.77 nM
IC50 (BaF3 [3]): 14.1 µM
inhibition [4]: Dose-dependent effect
inhibition [5]: Dose-dependent effect
IC50 (BaF3 [6]): 1400 nM
clearance [9]: 40.5 mL/min/kg
Vd [10]: 1.36 L/kg
half-life [11]: 67.8 min
Cmax [12]: 279 ng/mL
Tmax [13]: 30 min
AUC(0-inf) [14]: 700 ng·h/mL
bioavailability [15]: 8.2%
Structure (SMILES): CCOC(=O)CN1CCN(c2cnc3cc(C(F)(F)F)cc(NCc4cccc([N+](=O)[O-])c4)c3c2)CC1
IC50 (NIH3T3 [7]): 5.9 µM
IC50 (NIH3T3 [8]): ≥ 50 µM

inhibition [2]: 29.9%
Structure (SMILES): CN1CCN(c2cnc3cccc(-c4ccc(F)cc4)c3c2)CC1

IC50 [1]: 160 nM
Structure (SMILES): CN1CCN(c2cnc3cc(C(F)(F)F)cc(NCc4cccnc4)c3c2)CC1

inhibition [2]: 13.9%
Structure (SMILES): CC(=O)N1CCN(c2cnc3cccc(NC(=S)Nc4cccc([N+](=O)[O-])c4)c3c2)CC1

inhibition [2]: 25.2%
Structure (SMILES): CN1CCN(c2cnc3cccc(NC(=O)Nc4cccc([N+](=O)[O-])c4)c3c2)CC1

IC50 [1]: 2560 nM
Structure (SMILES): CC(=O)N1CCN(c2cnc3cccc(NS(=O)(=O)c4cccc([N+](=O)[O-])c4)c3c2)CC1

IC50 [1]: 0.82 nM
IC50 (BaF3 [3]): ≥ 50 µM
inhibition [4]: Dose-dependent effect
inhibition [5]: Dose-dependent effect
IC50 (BaF3 [6]): 8800 nM
clearance [16]: 43.3 mL/min/kg
Vd [17]: 1.72 L/kg
half-life [18]: 58.2 min
Cmax [12]: 59.3 ng/mL
Tmax [13]: 79.8 min
AUC(0-inf) [14]: 366 ng·h/mL
bioavailability [15]: 3.7%
Structure (SMILES): CS(=O)(=O)N1CCN(c2cnc3cc(C(F)(F)F)cc(NCc4cccc([N+](=O)[O-])c4)c3c2)CC1
IC50 (NIH3T3 [7]): 2.2 µM
IC50 (NIH3T3 [8]): ≥ 50 µM

IC50 [1]: 5300 nM
Structure (SMILES): CN1CCN(c2cnc3cccc(NC(=O)c4cccn(-c5ccc(F)cc5)c4=O)c3c2)CC1

Structure (SMILES): CN1CCN(c2cnc3cccc(-c4cccs4)c3c2)CC1
IC50 [1]: 14300 nM

Source: ChEMBL document CHEMBL1765011, “Synthesis and c-Met kinase inhibition of 3,5-disubstituted and 3,5,7-trisubstituted quinolines: identification of 3-(4-acetylpiperazin-1-yl)-5-(3-nitrobenzylamino)-7- (trifluoromethyl)quinoline as a novel anticancer agent” (J Med Chem, 2011)
